In ChEMBL document CHEMBL4316620, “Dihydropyrrolones as bacterial quorum sensing inhibitors” (Bioorg Med Chem Lett, 2019):

system: not listed separately; assay: Inhibition of quorum sensing system in Pseudomonas aeruginosa MH602 PlasB::gfp at 250 uM incubated for 15 hrs by GFP reporter gene assay; settings: not given
Outline: (§1)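 Reporter strain P. aeruginosa PlasB::gfp (PAMH602) makes its own AHL; lasB promoter drives GFP-ASV. Cultures incubated with compound over 250–31.25 µM at 37 °C for 15 h, then GFP fluorescence read at 535 nm. QSI expressed as % relative to untreated PAMH602 negative control. Furanone positive control.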

inhibition | SMILES
52.8% | C=C1C(c2ccc(Br)cc2)=CC(=O)N1c1ccc(C(F)(F)F)cc1
73.3% | C=C1NC(=O)C=C1c1cccc(Cl)c1
59.4% | C=C1C(c2ccccc2F)=CC(=O)N1c1ccc(Cl)cc1
55.3% | C=C1C(c2ccccc2F)=CC(=O)N1CCCC
61.1% | C=C1C(c2ccccc2F)=CC(=O)N1c1cccc(F)c1
82.4% | C=C1NC(=O)C=C1c1ccc(F)cc1
66.5% | C=C1NC(=O)C(C)=C1c1ccc(F)cc1
50.5% | C=C1C(c2ccccc2F)=CC(=O)N1c1cccc(Br)c1
65% | C=C1C(c2ccccc2F)=CC(=O)N1c1ccc(C)cc1
72% | C=C1NC(=O)C=C1c1ccccc1F
87.5% | O=C1C=C(Br)/C(=C/Br)O1
58.7% | C=C1C(c2ccc(Br)cc2)=CC(=O)N1c1ccc(S(C)(=O)=O)cc1

system: not listed separately; assay: Inhibition of quorum sensing system in Pseudomonas aeruginosa MH602 PlasB::gfp at 125 uM incubated for 15 hrs by GFP reporter gene assay; settings: not given; outline: as §1

inhibition | SMILES
48.4% | C=C1C(c2ccc(Br)cc2)=CC(=O)N1c1ccc(C(F)(F)F)cc1
69.4% | C=C1NC(=O)C=C1c1cccc(Cl)c1
57.9% | C=C1C(c2ccccc2F)=CC(=O)N1c1ccc(Cl)cc1
34.2% | C=C1C(c2ccccc2F)=CC(=O)N1CCCC
55.2% | C=C1C(c2ccccc2F)=CC(=O)N1c1cccc(F)c1
76.3% | C=C1NC(=O)C=C1c1ccc(F)cc1
59.9% | C=C1NC(=O)C(C)=C1c1ccc(F)cc1
43.3% | C=C1C(c2ccccc2F)=CC(=O)N1c1cccc(Br)c1
62.8% | C=C1C(c2ccccc2F)=CC(=O)N1c1ccc(C)cc1
69.7% | C=C1NC(=O)C=C1c1ccccc1F
83.1% | O=C1C=C(Br)/C(=C/Br)O1
58.1% | C=C1C(c2ccc(Br)cc2)=CC(=O)N1c1ccc(S(C)(=O)=O)cc1

system: not listed separately; assay: Inhibition of quorum sensing system in Pseudomonas aeruginosa MH602 PlasB::gfp at 62.5 uM incubated for 15 hrs by GFP reporter gene assay; settings: not given; outline: as §1

inhibition | SMILES
45.8% | C=C1C(c2ccc(Br)cc2)=CC(=O)N1c1ccc(C(F)(F)F)cc1
54.7% | C=C1NC(=O)C=C1c1cccc(Cl)c1
51.6% | C=C1C(c2ccccc2F)=CC(=O)N1c1ccc(Cl)cc1
33.5% | C=C1C(c2ccccc2F)=CC(=O)N1CCCC
41.8% | C=C1C(c2ccccc2F)=CC(=O)N1c1cccc(F)c1
60.2% | C=C1NC(=O)C=C1c1ccc(F)cc1
32.1% | C=C1NC(=O)C(C)=C1c1ccc(F)cc1
34.7% | C=C1C(c2ccccc2F)=CC(=O)N1c1cccc(Br)c1
53.3% | C=C1C(c2ccccc2F)=CC(=O)N1c1ccc(C)cc1
58.3% | C=C1NC(=O)C=C1c1ccccc1F
77% | O=C1C=C(Br)/C(=C/Br)O1
31.3% | C=C1C(c2ccc(Br)cc2)=CC(=O)N1c1ccc(S(C)(=O)=O)cc1

system: not listed separately; assay: Inhibition of quorum sensing system in Pseudomonas aeruginosa MH602 PlasB::gfp at 31.25 uM incubated for 15 hrs by GFP reporter gene assay; settings: not given; outline: as §1

inhibition | SMILES
11.2% | C=C1C(c2ccc(Br)cc2)=CC(=O)N1c1ccc(C(F)(F)F)cc1
26.3% | C=C1NC(=O)C=C1c1cccc(Cl)c1
36.2% | C=C1C(c2ccccc2F)=CC(=O)N1c1ccc(Cl)cc1
38.2% | C=C1C(c2ccccc2F)=CC(=O)N1CCCC
24% | C=C1C(c2ccccc2F)=CC(=O)N1c1cccc(F)c1
33.3% | C=C1NC(=O)C=C1c1ccc(F)cc1
26.3% | C=C1NC(=O)C(C)=C1c1ccc(F)cc1
29.3% | C=C1C(c2ccccc2F)=CC(=O)N1c1cccc(Br)c1
29.6% | C=C1C(c2ccccc2F)=CC(=O)N1c1ccc(C)cc1
37.8% | C=C1NC(=O)C=C1c1ccccc1F
65.9% | O=C1C=C(Br)/C(=C/Br)O1
11.2% | C=C1C(c2ccc(Br)cc2)=CC(=O)N1c1ccc(S(C)(=O)=O)cc1

system: Pseudomonas aeruginosa; assay: Toxicity in Pseudomonas aeruginosa MH602 PlasB::gfp assessed as inhibition of bacterial growth at 250 uM incubated for 15 hrs by spectrophotometry; format: organism-based; settings: MH602, 15 h, read-out: GI

SMILES | inhibition at 250 µM
C=C1C(c2ccc(Br)cc2)=CC(=O)N1c1ccc(C(F)(F)F)cc1 | ≤ 15%
C=C1NC(=O)C=C1c1cccc(Cl)c1 | ≤ 15%
C=C1C(c2ccccc2F)=CC(=O)N1c1ccc(Cl)cc1 | ≤ 15%
C=C1C(c2ccccc2F)=CC(=O)N1CCCC | ≤ 15%
C=C1C(c2ccccc2F)=CC(=O)N1c1cccc(F)c1 | ≤ 15%
C=C1NC(=O)C=C1c1ccc(F)cc1 | 15 to 30%
C=C1NC(=O)C(C)=C1c1ccc(F)cc1 | ≤ 15%
C=C1C(c2ccccc2F)=CC(=O)N1c1cccc(Br)c1 | ≤ 15%
C=C1C(c2ccccc2F)=CC(=O)N1c1ccc(C)cc1 | ≤ 15%
C=C1NC(=O)C=C1c1ccccc1F | ≤ 15%
O=C1C=C(Br)/C(=C/Br)O1 | > 30%
C=C1C(c2ccc(Br)cc2)=CC(=O)N1c1ccc(S(C)(=O)=O)cc1 | 15 to 30%

system: Pseudomonas aeruginosa; assay: Toxicity in Pseudomonas aeruginosa MH602 PlasB::gfp assessed as inhibition of bacterial growth at 125 uM incubated for 15 hrs by spectrophotometry; format: organism-based; settings: MH602, 15 h, read-out: GI

SMILES | inhibition at 125 µM
C=C1C(c2ccc(Br)cc2)=CC(=O)N1c1ccc(C(F)(F)F)cc1 | ≤ 15%
C=C1NC(=O)C=C1c1cccc(Cl)c1 | ≤ 15%
C=C1C(c2ccccc2F)=CC(=O)N1c1ccc(Cl)cc1 | ≤ 15%
C=C1C(c2ccccc2F)=CC(=O)N1CCCC | ≤ 15%
C=C1C(c2ccccc2F)=CC(=O)N1c1cccc(F)c1 | ≤ 15%
C=C1NC(=O)C=C1c1ccc(F)cc1 | ≤ 15%
C=C1NC(=O)C(C)=C1c1ccc(F)cc1 | ≤ 15%
C=C1C(c2ccccc2F)=CC(=O)N1c1cccc(Br)c1 | ≤ 15%
C=C1C(c2ccccc2F)=CC(=O)N1c1ccc(C)cc1 | ≤ 15%
C=C1NC(=O)C=C1c1ccccc1F | ≤ 15%
O=C1C=C(Br)/C(=C/Br)O1 | > 30%
C=C1C(c2ccc(Br)cc2)=CC(=O)N1c1ccc(S(C)(=O)=O)cc1 | ≤ 15%

system: Pseudomonas aeruginosa; assay: Toxicity in Pseudomonas aeruginosa MH602 PlasB::gfp assessed as inhibition of bacterial growth at 62.5 uM incubated for 15 hrs by spectrophotometry; format: organism-based; settings: MH602, 15 h, read-out: GI

SMILES | inhibition at 62.5 µM
C=C1C(c2ccc(Br)cc2)=CC(=O)N1c1ccc(C(F)(F)F)cc1 | ≤ 15%
C=C1NC(=O)C=C1c1cccc(Cl)c1 | ≤ 15%
C=C1C(c2ccccc2F)=CC(=O)N1c1ccc(Cl)cc1 | ≤ 15%
C=C1C(c2ccccc2F)=CC(=O)N1CCCC | ≤ 15%
C=C1C(c2ccccc2F)=CC(=O)N1c1cccc(F)c1 | ≤ 15%
C=C1NC(=O)C=C1c1ccc(F)cc1 | ≤ 15%
C=C1NC(=O)C(C)=C1c1ccc(F)cc1 | ≤ 15%
C=C1C(c2ccccc2F)=CC(=O)N1c1cccc(Br)c1 | ≤ 15%
C=C1C(c2ccccc2F)=CC(=O)N1c1ccc(C)cc1 | ≤ 15%
C=C1NC(=O)C=C1c1ccccc1F | ≤ 15%
O=C1C=C(Br)/C(=C/Br)O1 | > 30%
C=C1C(c2ccc(Br)cc2)=CC(=O)N1c1ccc(S(C)(=O)=O)cc1 | ≤ 15%

system: Pseudomonas aeruginosa; assay: Toxicity in Pseudomonas aeruginosa MH602 PlasB::gfp assessed as inhibition of bacterial growth at 31.25 uM incubated for 15 hrs by spectrophotometry; format: organism-based; settings: MH602, 15 h, read-out: GI

SMILES | inhibition at 31.25 µM
C=C1C(c2ccc(Br)cc2)=CC(=O)N1c1ccc(C(F)(F)F)cc1 | ≤ 15%
C=C1NC(=O)C=C1c1cccc(Cl)c1 | ≤ 15%
C=C1C(c2ccccc2F)=CC(=O)N1c1ccc(Cl)cc1 | ≤ 15%
C=C1C(c2ccccc2F)=CC(=O)N1CCCC | ≤ 15%
C=C1C(c2ccccc2F)=CC(=O)N1c1cccc(F)c1 | ≤ 15%
C=C1NC(=O)C=C1c1ccc(F)cc1 | ≤ 15%
C=C1NC(=O)C(C)=C1c1ccc(F)cc1 | ≤ 15%
C=C1C(c2ccccc2F)=CC(=O)N1c1cccc(Br)c1 | ≤ 15%
C=C1C(c2ccccc2F)=CC(=O)N1c1ccc(C)cc1 | ≤ 15%
C=C1NC(=O)C=C1c1ccccc1F | ≤ 15%
O=C1C=C(Br)/C(=C/Br)O1 | 15 to 30%
C=C1C(c2ccc(Br)cc2)=CC(=O)N1c1ccc(S(C)(=O)=O)cc1 | ≤ 15%

system: Pseudomonas aeruginosa; assay: Inhibition of biofilm formation in Pseudomonas aeruginosa PAO1 at 250 uM incubated for 6 hrs by crystal violet staining based method; format: functional; settings: PAO1, 6 h
Outline: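 P. aeruginosa PA01 biofilm. Cultures grown with or without test compound for 6 h. Biofilm biomass quantified by crystal violet staining (OD550). % inhibition calculated relative to DMSO control.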

SMILES | inhibition at 250 µM
C=C1C(c2ccc(Br)cc2)=CC(=O)N1c1ccc(C(F)(F)F)cc1 | 37.5%
C=C1NC(=O)C=C1c1cccc(Cl)c1 | 47.3%
C=C1C(c2ccccc2F)=CC(=O)N1c1ccc(Cl)cc1 | 46.5%
C=C1C(c2ccccc2F)=CC(=O)N1CCCC | 52.2%
C=C1C(c2ccccc2F)=CC(=O)N1c1cccc(F)c1 | 58.9%
C=C1NC(=O)C=C1c1ccc(F)cc1 | 46.1%
C=C1NC(=O)C(C)=C1c1ccc(F)cc1 | 4.4%
C=C1C(c2ccccc2F)=CC(=O)N1c1cccc(Br)c1 | 40.8%
C=C1C(c2ccccc2F)=CC(=O)N1c1ccc(C)cc1 | 49.3%
C=C1NC(=O)C=C1c1ccccc1F | 51.3%
O=C1C=C(Br)/C(=C/Br)O1 | 87.9%
C=C1C(c2ccc(Br)cc2)=CC(=O)N1c1ccc(S(C)(=O)=O)cc1 | 10.3%
